Rows were chosen to be rich in hits. Some 2.2% of all compounds tested hit in one or more screens of this group.
MLLE-PAM2 inh – inhibitors of microRNA-mediated deadenylation, human PABP1 MLLE binding | GST-MLLE / FITC-PAM2 fluorescence polarization | inhibition, % at 20 µM | P11940 | 0.36% of 360,000 active; in the data active = inhibition above about 35%, passing the limit was not always enough
PABP polyA inh – PABP-poly(A) binding inhibition; PABP-poly(A) RNA binding, fluorescence polarization; calls only at 35 µM; 1% of 290,000 active; P11940;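 note: calls also rest on retests at 20 µM and on dose response follow-up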
eIF4H FP inh – inhibitors of RNA binding by human eIF4H; Q15056; eIF4H fluorescence polarization binding assay; inhibition, % at 35 µM; 0.94% of 290,000 active;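 note: calls also rest on retests at 20 µM and on dose response follow-up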
IMP-1 inh – blocks Pseudomonas aeruginosa IMP-1 metallo-beta-lactamase | purified IMP-1, nitrocefin hydrolysis, epi-absorbance fluorescence | 0.45% of 290,000 active | inhibition, % at 5.6 µM;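 active = inhibition above the mean plus 3 SD of all compounds in the same screening run, cut at about 4.5% in these data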
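System: Purified recombinant IMP-1 metallo-beta-lactamase enzyme | Measured by: Fluorescence quenching readout, ex 480/em 530 nm | Replication: Singlicate | Incubation: 15 min preincubation plus 25 min reaction at 25 °C | Evaluation: Percent inhibition from optical density relative to buffer-blank wells | Benchmarks: DMSO with and without IMP-1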
VIM-2 inh – blocks Pseudomonas aeruginosa VIM-2 metallo-beta-lactamase; purified VIM-2, nitrocefin hydrolysis, epi-absorbance fluorescence; inhibition, % at 5.6 µM; 0.89% of 290,000 active; AID 1527;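 active = inhibition above the mean of all tested compounds plus 3 SD, cutoff set per screening run, cut at about 7.5% in these data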;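 note: red hydrolysis product quenches plate fluorescence so inhibitors raise well fluorescence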
Of the large screens only hits and unclear results are named; the others gave an inactive call. Unless noted, the rule behind the calls is not given here.

O=C(O)COc1ccccc1/C=N/NC(=O)c1cccc(S(=O)(=O)N2CCOCC2)c1	eIF4H FP inh 2.2
CC(C)c1ccc(NS(=O)(=O)c2ccc(-n3cccn3)cc2)cc1	PABP polyA inh active, eIF4H FP inh 88
O=C(c1ccc([N+](=O)[O-])cc1)N1CCc2ccccc2C1	PABP polyA inh active, eIF4H FP inh 4.6
Cc1ccc(N2CC(C)Cn3c2nc2c3c(=O)[nH]c(=O)n2C)cc1C (stereo not drawn)	VIM-2 inh 8.7
O=C(NCCCN1CCOCC1)c1cc2c([nH]c3ccccc32)c(-c2cccc(Br)c2)n1	VIM-2 inh 12
Cc1cc(C)n(-c2nc(NCCN(C)C)c3c4c(sc3n2)COC(C)(C)C4)n1	none
CN(C)c1ccc2c3c(cccc13)C(=O)N(c1ccccc1)C2=O	PABP polyA inh inconclusive, eIF4H FP inh inconclusive (no result: MLLE-PAM2 inh)
COc1ccc(NC(=S)N2CCC(c3nc4ccccc4o3)CC2)c(OC)c1	none
Cc1ccccc1-n1c(SCC(=O)Nc2ccccc2)nc2nc3c(cc2c1=O)CCCC3	eIF4H FP inh active
Oc1cccc(/C=N/Nc2cc(N3CCCC3)nc(N3CCCC3)n2)c1	eIF4H FP inh 29
C/C(=N\NC(N)=O)c1ccccc1Cl	PABP polyA inh active, eIF4H FP inh 106
CCOCCCn1c(=N)c(S(=O)(=O)c2ccccc2)cc2c(=O)n3cc(C)ccc3nc21	VIM-2 inh 11
O=C(NCc1ccccc1Cl)c1csc([C@@H]2O[C@H](CO)[C@H](O)[C@H](O)[C@H]2O)n1	none (no result: PABP polyA inh, eIF4H FP inh, IMP-1 inh, VIM-2 inh)
CN(C(=O)COC(=O)CSc1ccc(C(N)=O)cc1[N+](=O)[O-])C1CCS(=O)(=O)C1 (stereo not drawn)	none (no result: PABP polyA inh, eIF4H FP inh, IMP-1 inh, VIM-2 inh)
CCc1nc(CN(C)C(=O)C2CCC(=O)N(Cc3cccc(F)c3)C2)no1 (stereo not drawn)	none
COc1ccc(NC(=O)c2cccc(S(=O)(=O)N3CCOCC3)c2)cn1	PABP polyA inh active, eIF4H FP inh 73
Cc1c(C(=O)NCc2cccc(C(F)(F)F)c2)sc(=O)n1Cc1ccc(C(=O)N(C)C)cc1	none (no result: PABP polyA inh, eIF4H FP inh, IMP-1 inh, VIM-2 inh)
O=C(c1ccc(F)c(S(=O)(=O)N2CCOCC2)c1)N1CCN(c2ccc(F)cc2)CC1	none (no result: PABP polyA inh, eIF4H FP inh, IMP-1 inh, VIM-2 inh)
O=C(NC(Cc1ccccc1)C(=O)O)/C(=C/c1ccc(Cl)cc1)NC(=O)c1ccccc1 (stereo not drawn)	eIF4H FP inh active
O=C(Nc1cccc2ccccc12)c1ccc(Cn2cc(Cl)cn2)cc1	none
Cc1ccc(OCC(=O)c2cc(C)n(C)c2C)c([N+](=O)[O-])n1	eIF4H FP inh 76
COc1cc(-c2coc3c(C(=O)NCc4ccccc4)cccc23)ccc1O	none (no result: PABP polyA inh, eIF4H FP inh, IMP-1 inh, VIM-2 inh)
CNC(=O)/C(C#N)=C/c1ccc(OCCOc2ccccc2)cc1	none
CCCn1nc(C(=O)OCC(=O)c2c(N)n(C)c(=O)n(C)c2=O)c2ccccc2c1=O	VIM-2 inh 11.4
c1csc(-c2nn3c(-c4ccncc4)nnc3s2)c1	none (no result: MLLE-PAM2 inh, IMP-1 inh, VIM-2 inh)
CC(C)NC(=O)CSc1ccccc1C(=O)NNC(=O)Cn1ccc(C(F)(F)F)n1	none (no result: PABP polyA inh, eIF4H FP inh, IMP-1 inh, VIM-2 inh)
O=C(O)c1cc(N/N=C/C=C/c2ccccc2)ccc1Cl	none
CCc1cc2c(=O)n(Cc3ccco3)c(SCC(=O)NCC3CCCO3)nc2s1 (stereo not drawn)	none
CCOC(=O)c1c(N)sc(=S)c2c1CCC2	MLLE-PAM2 inh 41, PABP polyA inh active, eIF4H FP inh 33, IMP-1 inh 12
C/C(=N\NC(=S)NCc1ccccc1)c1cccc(Br)c1	none
CCCSc1nnc(N2C(=O)C(O)=C(C(=O)c3ccco3)C2c2ccccc2F)s1 (stereo not drawn)	PABP polyA inh active, eIF4H FP inh inconclusive
Cc1sc(NC(=O)CCl)c(C(=O)c2ccccc2)c1C	MLLE-PAM2 inh 37
O=c1cc(CSc2nnc(-c3cccs3)n2Cc2ccccc2)nc2sc3ccccc3n12	none
COc1ccc2cc1Oc1ccc(cc1)C[C@H]1c3c(cc(OC)c4c3Oc3c(ccc5c3[C@H](C2)N(C)CC5)O4)CCN1C	none (no result: PABP polyA inh, eIF4H FP inh, IMP-1 inh, VIM-2 inh)
COC(=O)c1c(-c2ccc(C)cc2)csc1NC(=O)c1c(-c2ccccc2)noc1C	none (no result: MLLE-PAM2 inh)
C=CCOc1ccc(CNc2ccc3[nH]c(=O)[nH]c3c2)cc1OC	PABP polyA inh active, eIF4H FP inh 104
O=C(NNC(=O)c1cccs1)c1ccc([N+](=O)[O-])cc1	none (no result: MLLE-PAM2 inh)
CN(C(=O)CN1C(=O)c2cccc(N)c2C1=O)C1CCCCC1	MLLE-PAM2 inh 40.0 (no result: PABP polyA inh, eIF4H FP inh, IMP-1 inh, VIM-2 inh)
COc1ccc(C(=O)N2C(=O)c3ccc(N)cc3C2=O)cc1	IMP-1 inh 7.7
O=c1cc(O)c(-c2ccc(Cl)c(Cl)c2)c(Cl)[nH]1	PABP polyA inh active, eIF4H FP inh 82
Cc1ccc(OCC(=O)N2CCN(C(=O)c3cccs3)CC2)cc1	PABP polyA inh active, eIF4H FP inh active
COc1ccc([N+](=O)[O-])cc1N(CC(=O)N(C)C)S(C)(=O)=O	none
O=C(NCCc1ccc(Cl)cc1)C1CCCN(S(=O)(=O)c2cnc[nH]2)C1 (stereo not drawn)	none
O=C(Nc1ccnn1C1CCN(Cc2ccn[nH]2)CC1)c1ccccc1	none
CCOC(=O)N1CCN(Cc2nnc(-c3ccccc3C)o2)CC1	none
O=C1CCCN1CCCNc1ncnc2sccc12	none
COc1ccc(C(=O)OCC(=O)NCc2ccco2)cc1OC	eIF4H FP inh 89
CCCCOc1ccc(OCCNC(=O)c2ccco2)cc1	none
CCC(=O)N(Cc1cc(=O)[nH]c2ccccc12)c1ccc(OC)cc1	none
N#Cc1ccsc1NC(=O)CN1C(=O)NC2(CCCCC2)C1=O	PABP polyA inh active
CC1Cc2ccccc2N1C(=O)COC(=O)c1ccc([N+](=O)[O-])o1 (stereo not drawn)	none (no result: PABP polyA inh, eIF4H FP inh, IMP-1 inh, VIM-2 inh)
O=C(NCCCN1CCN(c2cccc(Cl)c2)CC1)C1CCC(=O)N1Cc1ccccc1Cl (stereo not drawn)	IMP-1 inh 6.5
CSCC[C@H](NC(=O)COc1ccc(Cl)cc1)c1nc2ccccc2[nH]1	none
Fc1ccc2c(c1)c1n[nH]c(=S)nc1n2CCc1ccccc1	MLLE-PAM2 inh 40
COCCNC(=O)c1ccc(-n2c(SCc3ccncc3)nc3ccccc3c2=O)cc1	PABP polyA inh active, eIF4H FP inh active
CCc1cc2c(=O)n(Cc3ccco3)c(SCC(=O)N3CCCc4ccccc43)nc2s1	IMP-1 inh 6.0
CC1(C)C2CCC(C2)C1(C)NC(=O)CNC1CCCCC1 (stereo not drawn)	none
CCC(C)(C)NC(=O)C(c1ccc(C)cc1)N(CC1CCCO1)C(=O)CCC(=O)Nc1ccccn1 (stereo not drawn)	none
Cc1cc(/C=C(\C#N)C(=O)Nc2ccc(F)cc2)c(C)n1-c1ccc(N2CCOCC2)c([N+](=O)[O-])c1	IMP-1 inh 5.0
COc1ccc(/C=C/c2cc(O)cc(OC3OC(CO)C(O)C(O)C3O)c2)cc1 (stereo not drawn)	none (no result: PABP polyA inh, eIF4H FP inh, IMP-1 inh, VIM-2 inh)
COC(=O)c1sc2ccccc2c1N	none

Screening results deposited in PubChem BioAssay by several laboratories.
